In ChEMBL document CHEMBL1153829, “Exploiting chemical libraries, structure, and genomics in the search for kinase inhibitors” (Science, 1998):
Calls of active or inactive are those of the source. The calls are words filed in the database; no cut-off is given here.

Experiments:
Saccharomyces cerevisiae [1] = assay: Downregulation of HTB2 mRNA expression in delta snq2, delta pdr5 and delta erg6 knock out yeast YRP1 at 25 µM after 2 hrs by high-density oligonucleotide array; type: functional, organism-based; conditions: 25 M
Method in brief: (§1)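 Drug-sensitized S. cerevisiae cultures grown to late logarithmic phase, then exposed to 25 μM inhibitor for 2 h. Polyadenylated mRNA isolated, converted to biotin-labeled cRNA and hybridized to a set of four high-density arrays carrying more than 260,000 25-nucleotide oligomers. Transcripts scored as changed when they shifted more than twofold in triplicate hybridizations for each of two independent experiments.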

Saccharomyces cerevisiae [2] = assay: Upregulation of INO1 gene expression in delta snq2, delta pdr5 and delta erg6 knock out yeast YRP1 at 25 µM after 2 hrs by high-density oligonucleotide array; type: functional, organism-based; conditions: 25 M
Method in brief: (§2)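 Drug-sensitized yeast strain grown to late logarithmic phase, then exposed to 25 μM inhibitor for 2 h. Polyadenylated mRNA was isolated and converted to biotin-labeled cRNA, which was hybridized to a set of four arrays carrying over 260,000 25-nucleotide oligomers. Transcripts changing more than twofold were scored, from triplicate hybridizations in each of two independent experiments.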

Saccharomyces cerevisiae [3] = assay: Increase in PCL5 mRNA level in delta snq2, delta pdr5 and delta erg6 knock out yeast YRP1 at 25 µM after 2 hrs by high-density oligonucleotide array; type: functional, organism-based; method in brief: as §1
Saccharomyces cerevisiae [4] = assay: Upregulation of YER150w gene expression in delta snq2, delta pdr5 and delta erg6 knock out yeast YRP1 at 25 µM after 2 hrs by high-density oligonucleotide array; type: functional, organism-based; conditions: 25 M; method in brief: as §2
Saccharomyces cerevisiae [5] = assay: Induction of PFK26 gene expression in delta snq2, delta pdr5 and delta erg6 knock out yeast YRP1 at 25 µM after 2 hrs by high-density oligonucleotide array; type: functional, organism-based; conditions: 25 M; method in brief: as §2
Saccharomyces cerevisiae [6] = assay: Upregulation of PDR15 gene expression in delta snq2, delta pdr5 and delta erg6 knock out yeast YRP1 at 25 µM after 2 hrs by high-density oligonucleotide array; type: functional, organism-based; conditions: 25 M; method in brief: as §2
Saccharomyces cerevisiae [7] = assay: Effect on HTA1 gene expression in delta snq2, delta pdr5 and delta erg6 knock out yeast YRP1 bearing cdc28-4 mutant allele assessed as change in mRNA level at 25 µM after 2 hrs by high-density oligonucleotide array; type: functional, organism-based
Saccharomyces cerevisiae [8] = assay: Increase in CTT1 mRNA level in delta snq2, delta pdr5 and delta erg6 knock out yeast YRP1 at 25 µM after 2 hrs by high-density oligonucleotide array; type: functional, organism-based; conditions: 25 M; method in brief: as §1
Saccharomyces cerevisiae [9] = assay: Growth inhibition of delta snq2, delta pdr5 and delta erg6 knock out yeast YRP1 assessed as synchronization by FACS analysis; type: functional, organism-based
Saccharomyces cerevisiae [10] = assay: Increase in PHO80 mRNA level in delta snq2, delta pdr5 and delta erg6 knock out yeast YRP1 at 25 µM after 2 hrs by high-density oligonucleotide array; type: functional, organism-based; method in brief: as §1
Saccharomyces cerevisiae [11] = assay: Induction of HXT5 gene expression in delta snq2, delta pdr5 and delta erg6 knock out yeast YRP1 at 25 µM after 2 hrs by high-density oligonucleotide array; type: functional, organism-based; method in brief: as §2
Saccharomyces cerevisiae [12] = assay: Effect on ZMS1 gene expression in delta snq2, delta pdr5 and delta erg6 knock out yeast YRP1 bearing cdc28-4 mutant allele assessed as change in mRNA level at 25 µM after 2 hrs by high-density oligonucleotide array; type: functional, organism-based; conditions: 25 M
Saccharomyces cerevisiae [13] = assay: Upregulation of PMC1 gene expression in delta snq2, delta pdr5 and delta erg6 knock out yeast YRP1 at 25 µM after 2 hrs by high-density oligonucleotide array; type: functional, organism-based; method in brief: as §2
Saccharomyces cerevisiae [14] = assay: Effect on YKL071W gene expression in delta snq2, delta pdr5 and delta erg6 knock out yeast YRP1 bearing cdc28-4 mutant allele assessed as change in mRNA level at 25 µM after 2 hrs by high-density oligonucleotide array; type: functional, organism-based
Saccharomyces cerevisiae [15] = assay: Effect on YER037w gene expression in delta snq2, delta pdr5 and delta erg6 knock out yeast YRP1 bearing cdc28-4 mutant allele assessed as change in mRNA level at 25 µM after 2 hrs by high-density oligonucleotide array; type: functional, organism-based
Saccharomyces cerevisiae [16] = assay: Effect on YBR147w gene expression in delta snq2, delta pdr5 and delta erg6 knock out yeast YRP1 bearing cdc28-4 mutant allele assessed as change in mRNA level at 25 µM after 2 hrs by high-density oligonucleotide array; type: functional, organism-based
Saccharomyces cerevisiae [17] = assay: Effect on YOL155C gene expression in delta snq2, delta pdr5 and delta erg6 knock out yeast YRP1 bearing cdc28-4 mutant allele assessed as change in mRNA level at 25 µM after 2 hrs by high-density oligonucleotide array; type: functional, organism-based
Saccharomyces cerevisiae [18] = assay: Growth inhibition of delta snq2, delta pdr5 and delta erg6 knock out yeast YRP1 assessed as induction of uniform arrest morphology; type: functional, organism-based
Saccharomyces cerevisiae [19] = assay: Upregulation of HSP26 gene expression in delta snq2, delta pdr5 and delta erg6 knock out yeast YRP1 at 25 µM after 2 hrs by high-density oligonucleotide array; type: functional, organism-based; method in brief: as §2
Saccharomyces cerevisiae [20] = assay: Effect on YGR043C gene expression in delta snq2, delta pdr5 and delta erg6 knock out yeast YRP1 assessed as change in mRNA level at 25 µM after 2 hrs by high-density oligonucleotide array; type: functional, organism-based; method in brief: as §1
Saccharomyces cerevisiae [21] = assay: Induction of HAP4 gene expression in delta snq2, delta pdr5 and delta erg6 knock out yeast YRP1 bearing cdc28-4 mutant allele at 25 µM after 2 hrs by high-density oligonucleotide array; type: functional, organism-based; conditions: 25 M
Method in brief: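 cdc28-4 temperature-sensitive strain and its isogenic wild type were profiled at the permissive temperature of 25°C. Polyadenylated mRNA was converted to biotin-labeled cRNA and hybridized to high-density oligonucleotide arrays. Transcripts changing more than twofold were scored, from triplicate hybridizations of RNA from a single experiment.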

Saccharomyces cerevisiae [22] = assay: Induction of PCK1 gene expression in delta snq2, delta pdr5 and delta erg6 knock out yeast YRP1 at 25 µM after 2 hrs by high-density oligonucleotide array; type: functional, organism-based; conditions: 25 M; method in brief: as §2
Saccharomyces cerevisiae [23] = assay: Decrease in RPS24A mRNA level in delta snq2, delta pdr5 and delta erg6 knock out yeast YRP1 at 25 µM after 2 hrs by high-density oligonucleotide array; type: functional; method in brief: as §1
Saccharomyces cerevisiae [24] = assay: Upregulation of YPT53 gene expression in delta snq2, delta pdr5 and delta erg6 knock out yeast YRP1 at 25 µM after 2 hrs by high-density oligonucleotide array; type: functional, organism-based; conditions: 25 M; method in brief: as §2
Saccharomyces cerevisiae [25] = assay: Increase in PHO84 mRNA level in delta snq2, delta pdr5 and delta erg6 knock out yeast YRP1 at 25 µM after 2 hrs by high-density oligonucleotide array; type: functional, organism-based; method in brief: as §1
Saccharomyces cerevisiae [26] = assay: Increase in HSP12 mRNA level in delta snq2, delta pdr5 and delta erg6 knock out yeast YRP1 at 25 µM after 2 hrs by high-density oligonucleotide array; type: functional, organism-based; method in brief: as §1
Saccharomyces cerevisiae [27] = assay: Effect on YOR248W gene expression in delta snq2, delta pdr5 and delta erg6 knock out yeast YRP1 bearing cdc28-4 mutant allele assessed as change in mRNA level at 25 µM after 2 hrs by high-density oligonucleotide array; type: functional, organism-based; conditions: 25 M
Saccharomyces cerevisiae [28] = assay: Effect on HTA2 gene expression in delta snq2, delta pdr5 and delta erg6 knock out yeast YRP1 bearing cdc28-4 mutant allele assessed as change in mRNA level at 25 µM after 2 hrs by high-density oligonucleotide array; type: functional, organism-based
Saccharomyces cerevisiae [29] = assay: Increase in PHO5 mRNA level in delta snq2, delta pdr5 and delta erg6 knock out yeast YRP1 at 25 µM after 2 hrs by high-density oligonucleotide array; type: functional, organism-based; method in brief: as §1
Saccharomyces cerevisiae [30] = assay: Effect on ACH1 gene expression in delta snq2, delta pdr5 and delta erg6 knock out yeast YRP1 bearing cdc28-4 mutant allele assessed as change in mRNA level at 25 µM after 2 hrs by high-density oligonucleotide array; type: functional, organism-based; conditions: 25 M
Saccharomyces cerevisiae [31] = assay: Effect on ATR1 gene expression in delta snq2, delta pdr5 and delta erg6 knock out yeast YRP1 bearing cdc28-4 mutant allele assessed as change in mRNA level at 25 µM after 2 hrs by high-density oligonucleotide array; type: functional, organism-based

SMILES | Activity (Saccharomyces cerevisiae [1]) | Activity (Saccharomyces cerevisiae [2]) | Activity (Saccharomyces cerevisiae [3]) | Activity (Saccharomyces cerevisiae [4]) | Activity (Saccharomyces cerevisiae [5]) | Activity (Saccharomyces cerevisiae [6]) | Activity (Saccharomyces cerevisiae [7]) | Activity (Saccharomyces cerevisiae [8]) | Activity (Saccharomyces cerevisiae [9]) | Activity (Saccharomyces cerevisiae [10]) | Activity (Saccharomyces cerevisiae [11]) | Activity (Saccharomyces cerevisiae [12]) | Activity (Saccharomyces cerevisiae [13]) | Activity (Saccharomyces cerevisiae [14]) | Activity (Saccharomyces cerevisiae [15]) | Activity (Saccharomyces cerevisiae [16]) | Activity (Saccharomyces cerevisiae [17]) | Activity (Saccharomyces cerevisiae [18]) | Activity (Saccharomyces cerevisiae [19]) | Activity (Saccharomyces cerevisiae [20]) | also measured
CN1CC[C@H](c2c(O)cc(O)c3c(=O)cc(-c4ccccc4Cl)oc23)[C@H](O)C1 [ALVOCIDIB] | Active | Active | Active | Active | Active | Active | Active | Active | inactive | Active | Active | Active | Active | Active | Active | Active | Active | inactive | Active | Active | Activity (Saccharomyces cerevisiae [21]): Active; Activity (Saccharomyces cerevisiae [22]): Active; fold change (FC) (Saccharomyces cerevisiae [23]): 3; Activity (Saccharomyces cerevisiae [24]): Active; Activity (Saccharomyces cerevisiae [25]): Active; Activity (Saccharomyces cerevisiae [26]): Active; Activity (Saccharomyces cerevisiae [27]): Active; Activity (Saccharomyces cerevisiae [28]): Active; Activity (Saccharomyces cerevisiae [29]): Active; Activity (Saccharomyces cerevisiae [30]): Active; Activity (Saccharomyces cerevisiae [31]): Active
CC(C)n1cnc2/c(=N/c3cccc(Cl)c3)nc(NCCO)[nH]c21 | Active | Active | Active | Active | Active | Active | Active | Active | inactive | Active | Active | Active | Active | Active | Active | Active | Active | inactive | Active | Active | Activity (Saccharomyces cerevisiae [21]): Active; Activity (Saccharomyces cerevisiae [22]): Active; fold change (FC) (Saccharomyces cerevisiae [23]): 3; Activity (Saccharomyces cerevisiae [24]): Active; Activity (Saccharomyces cerevisiae [25]): Active; Activity (Saccharomyces cerevisiae [26]): Active; Activity (Saccharomyces cerevisiae [27]): Active; Activity (Saccharomyces cerevisiae [28]): Active; Activity (Saccharomyces cerevisiae [29]): Active; Activity (Saccharomyces cerevisiae [30]): Active; Activity (Saccharomyces cerevisiae [31]): Active
